Assay type in all cases: cell-based
The species named for assay [1] is Homo sapiens. Description: Inhibition of Ca2+ ATPase activity in human red blood cells at 400 uM by spectrophotometry. The method in brief: (§1)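 Calmodulin-depleted membranes from human packed erythrocytes (2.5 mg/ml) were incubated for 1 h at 37° in 65 mM KCl, 20 mM K-HEPES, 5 mM MgCl2, 50 μM CaCl2 (50.4 μM free Ca2+), 0.1 μM calmodulin and 0.1 mM EGTA. Test agents in DMSO (2.5% final) were added before 2 mM ATP (pH 7.4). Released phosphate was read spectrometrically, Mg2+-ATPase activity was subtracted, and assays were run in duplicate.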

The species named for assay [2] is Homo sapiens. Nature of the assay: Inhibition of Ca2+ ATPase activity in human red blood cells at 200 uM by spectrophotometry. In outline: as §1
The species entered for assay [3] is Homo sapiens. Nature of the assay: Inhibition of Mg2+ ATPase activity in human red blood cells at 800 uM by spectrophotometry. In outline:
(§2)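 Mg2+-ATPase was assayed with calmodulin-depleted human erythrocyte membranes (2.5 mg/ml) at 37° for 1 h, without added CaCl2, in 65 mM KCl, 20 mM K-HEPES, 5 mM MgCl2, 0.1 μM calmodulin and 0.1 mM EGTA. Compounds in DMSO (2.5% final) were added before starting with 2 mM ATP (pH 7.4). Liberated phosphate was measured spectrometrically, in duplicate.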

The species entered for assay [4] is Homo sapiens. Description: Inhibition of Ca2+ ATPase activity in human red blood cells at 100 uM by spectrophotometry. In outline:
as §1

Assay [5] is filed under the species Homo sapiens. Description: Inhibition of Ca2+ ATPase activity in human red blood cells at 1600 uM by spectrophotometry. In outline:
as §1

The species named for assay [6] is Homo sapiens. Description: Inhibition of Ca2+ ATPase activity in human red blood cells at 50 uM by spectrophotometry. In outline:
as §1

Assay [7] is filed under the species Homo sapiens. Description: Inhibition of Mg2+ ATPase activity in human red blood cells at 1600 uM by spectrophotometry. The method in brief: as §2
The species named for assay [8] is Homo sapiens. Nature of the assay: Inhibition of Mg2+ ATPase activity in human red blood cells at 100 uM by spectrophotometry. The method in brief: as §2
The species entered for assay [9] is Homo sapiens. Description: Inhibition of Ca2+ ATPase activity in human red blood cells at 25 uM by spectrophotometry. The method in brief:
as §1

For assay [10], the species on record is Homo sapiens. Description: Inhibition of Ca2+ ATPase activity in human red blood cells at 800 uM by spectrophotometry. In outline: as §1
The species entered for assay [11] is Homo sapiens. Description: Inhibition of Mg2+ ATPase activity in human red blood cells at 50 uM by spectrophotometry. In outline: as §2
Assay [12] is filed under the species Homo sapiens. Nature of the assay: Inhibition of Mg2+ ATPase activity in human red blood cells at 25 uM by spectrophotometry. In outline:
as §2

For assay [13], the species on record is Homo sapiens. Nature of the assay: Inhibition of Mg2+ ATPase activity in human red blood cells at 400 uM by spectrophotometry. In outline:
as §2

The nature of assay [14]: Inhibition of Ca2+ ATPase activity in human red blood cells by spectrophotometry. The method in brief:
as §1

Assay [15] is filed under the species Homo sapiens. Nature of the assay: Inhibition of Mg2+ ATPase activity in human red blood cells at 200 uM by spectrophotometry. In outline:
as §2

SMILES strings stand for the structures. Activity calls are given as the source filed them. No cut-off for these calls is given here.

`OC[C@H]1O[C@@H](Oc2c(O)cc(O)cc2/C=C/c2ccc(O)cc2)[C@H](O)[C@@H](O)[C@@H]1O`: the inhibition in the assay listed under Homo sapiens [1] stood at 70%; in the assay filed under Homo sapiens [2], 44%; in the assay listed under Homo sapiens [3], 62%; in the assay listed under Homo sapiens [4], 15%; in the assay listed under Homo sapiens [5], 98%; in the assay filed under Homo sapiens [6], 8%. Further, the inhibition in the assay listed under Homo sapiens [7] is 75%; in the assay listed under Homo sapiens [8] it was 28%; in the assay listed under Homo sapiens [9] it was 8%; in the assay filed under Homo sapiens [10], 95%; in the assay filed under Homo sapiens [11] it was 25%; in the assay listed under Homo sapiens [12], 14%. Also, the inhibition was determined as 56% in the assay listed under Homo sapiens [13] and 41% in the assay filed under Homo sapiens [15]. Besides, in [14], inhibition was half-maximal at 240 µM (IC50).

Consider `COc1ccc(/C=C/c2cc(O)cc(O[C@@H]3O[C@H](CO)[C@@H](O)[C@H](O)[C@H]3O)c2)cc1O`, for which the outcome in the assay listed under Homo sapiens [5] was inactive.

For `Cc1cc(O)c2c(c1)C(=O)c1cc(O)cc(O)c1C2=O`, the outcome in the assay listed under Homo sapiens [5] was inactive.

Take `Cc1cc(O)c2c(c1)C(=O)c1cccc(O)c1C2=O`: the result in the assay listed under Homo sapiens [5] was inactive.

With `O=C(O)c1cc(O)c2c(c1)C(=O)c1cccc(O)c1C2=O`, the outcome in the assay listed under Homo sapiens [5] was inactive.

For `OC[C@H]1O[C@@H](Oc2cc(O)cc(O)c2/C=C/c2ccc(O)cc2)[C@H](O)[C@@H](O)[C@@H]1O`, the result in the assay listed under Homo sapiens [2], in the assay filed under Homo sapiens [4], in the assay listed under Homo sapiens [6], in the assay listed under Homo sapiens [8], in the assay listed under Homo sapiens [9] and in the assay filed under Homo sapiens [11] was inactive. The result in the assay filed under Homo sapiens [12] and in the assay filed under Homo sapiens [15] was inactive.

On to `CCC/C=C1/OC(=O)C2=C1CC[C@H](O)[C@H]2O` (relative stereo), for which the inhibition was determined as 72% in the assay listed under Homo sapiens [1]; 36% in the assay filed under Homo sapiens [2]; 71% in the assay listed under Homo sapiens [3]; 8% in the assay filed under Homo sapiens [4]; 94% in the assay listed under Homo sapiens [5]; 3% in the assay listed under Homo sapiens [6]. Further, the inhibition in the assay filed under Homo sapiens [7] was found to be 82%; in the assay filed under Homo sapiens [8] it was 32%; in the assay listed under Homo sapiens [9], 0%; in the assay filed under Homo sapiens [10], 87%; in the assay filed under Homo sapiens [11] it was 13%; in the assay filed under Homo sapiens [12], 21%. Moreover, the inhibition in the assay filed under Homo sapiens [15] is 32%. Moreover, in assay [14], the IC50 was determined as 260 µM.

Consider `CCC/C=C1/OC(=O)C2=C1CC[C@H](O)[C@@H]2O` (relative stereo), for which the inhibition is 79% in the assay filed under Homo sapiens [1]; 62% in the assay listed under Homo sapiens [2]; 85% in the assay listed under Homo sapiens [3]; 27% in the assay filed under Homo sapiens [4]; 0% in the assay listed under Homo sapiens [6]; 36% in the assay filed under Homo sapiens [8]. Moreover, the inhibition was determined as 0% in the assay filed under Homo sapiens [9]; 90% in the assay listed under Homo sapiens [10]; 17% in the assay listed under Homo sapiens [11]; 0% in the assay filed under Homo sapiens [12]; 67% in the assay listed under Homo sapiens [13]; 52% in the assay filed under Homo sapiens [15]. In [14], this compound showed an IC50 of 160 µM.

Values taken from ChEMBL document CHEMBL1148092, “Novel Ca(2+)-ATPase inhibitors from the dried root tubers of Polygonum Multiflorum” (J Nat Prod, 1994).
